Assay results published in ChEMBL document CHEMBL1151442, “Genetic and phenotypic identification of fusidic acid-resistant mutants with the small-colony-variant phenotype in Staphylococcus aureus” (2007).
Values after ≈ are worked out from the molar mass of the structure shown.

Assays:
Format in all cases: functional
[1] = system: Staphylococcus aureus; assay: Antibacterial activity against kanamycin-resistant Staphylococcus aureus AH336 (SCV-8) harboring His438Asn mutation in fusA gene after 18 to 24 hrs by Etest strip assay
In short: (§1)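 SCVs of a Rifr 8325-4 derivative were selected on LA with KAN at 8, 16 or 24 μg/ml for 48 h at 37°C. They were purified at the same KAN level and screened on LA plus FA 1 μg/ml.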

[2] = system: Staphylococcus aureus; assay: Antibacterial activity against kanamycin-resistant Staphylococcus aureus AH367 (SCV-39) harboring Gly664Ser mutation in fusA gene after 18 to 24 hrs by Etest strip assay; in short: as §1
[3] = system: Staphylococcus aureus; assay: Antibacterial activity against kanamycin-resistant Staphylococcus aureus AH378 (SCV-50) harboring -1 frameshift mutation at nucleotide 221 in rplF gene after 18 to 24 hrs by Etest strip assay; in short: as §1
[4] = system: Staphylococcus aureus; assay: Antibacterial activity against fusidic acid-resistant Staphylococcus aureus AH197 harboring Leu456Phe mutation in fusA gene after 18 to 24 hrs by Etest strip assay
In short: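 Mutants of lab strain 8325-4 were selected on LA with FA 2 μg/ml for 48 h at 37°C and purified on selective medium. For the MIC, one colony was suspended in 0.9% NaCl to 0.5 McFarland and swabbed onto Mueller-Hinton agar. An Etest strip was applied and plates were incubated at 37°C for 18–24 h until the lawn was evident.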

[5] = system: Staphylococcus aureus; assay: Antibacterial activity against kanamycin-resistant and fusidic acid-susceptible Staphylococcus aureus AH292 harboring Gly664Val mutation in fusA gene after 18 to 24 hrs by Etest strip assay
In short: (§2)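 Etest MIC: a single colony was suspended in 0.9% NaCl to 0.5 McFarland and swabbed over Mueller-Hinton agar. The strip was applied and plates were incubated at 37°C for 18 to 24 h until an SCV lawn grew.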

[6] = system: Staphylococcus aureus; assay: Antibacterial activity against kanamycin-resistant and fusidic acid-susceptible Staphylococcus aureus AH296 harboring Gly664Ala mutation in fusA gene after 18 to 24 hrs by Etest strip assay; in short: as §2
[7] = system: Staphylococcus aureus; assay: Antibacterial activity against kanamycin-resistant and fusidic acid-susceptible Staphylococcus aureus AH290 harboring duplication mutation at nucleotide 202-293 in rplF gene after 18 to 24 hrs by Etest strip assay; in short: as §2
[8] = system: Staphylococcus aureus; assay: Antibacterial activity against stationary-phase rifampin-resistant Staphylococcus aureus 8325-4 culture assessed as number of viable colonies at 16 ug/ ml after 48 hrs
In short: (§3)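 Twenty independent stationary-phase overnight LB cultures of the Rifr 8325-4 derivative were made; 108 cells from each were spread on LA with kanamycin at 8, 16 or 24 μg/ml. Plates were incubated 48 h at 37°C so that slow-growing variants could form visible colonies, and Kanr colonies were counted.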

[9] = system: Staphylococcus aureus; assay: Antibacterial activity against stationary-phase rifampin-resistant Staphylococcus aureus 8325-4 culture assessed as number of viable colonies at 24 ug/ ml after 48 hrs; in short: as §3
[10] = system: Staphylococcus aureus; assay: Antibacterial activity against stationary-phase rifampin-resistant Staphylococcus aureus 8325-4 culture assessed as number of viable colonies at 8 ug/ ml after 48 hrs; in short: as §3
[11] = system: Staphylococcus aureus; assay: Antibacterial activity against kanamycin-resistant and fusidic acid-susceptible Staphylococcus aureus AH297 harboring Ser660Pro mutation in fusA gene after 18 to 24 hrs by Etest strip assay; in short: as §2

Structure (SMILES)	MIC [1]	MIC [2]	MIC [3]	MIC [4]	MIC [5]	MIC [6]	MIC [7]	Activity [8]	Activity [9]	Activity [10]	MIC [11]
CN[C@@H]1[C@H](O[C@H]2[C@H](O[C@H]3[C@H](O)[C@@H](O)[C@H](N=C(N)N)[C@@H](O)[C@@H]3N=C(N)N)O[C@@H](C)[C@]2(O)C=O)O[C@@H](CO)[C@H](O)[C@H]1O [STREPTOMYCIN]	12 µg/mL (≈ 20.6 µM)	16 µg/mL (≈ 27.5 µM)	256 µg/mL	8 µg/mL (≈ 13.8 µM)	16 µg/mL (≈ 27.5 µM)	8 µg/mL (≈ 13.8 µM)	64 µg/mL (≈ 110 µM)				
NC[C@H]1O[C@H](O[C@H]2[C@H](O)[C@@H](O[C@H]3O[C@H](CO)[C@@H](O)[C@H](N)[C@H]3O)[C@H](N)C[C@@H]2N)[C@H](O)[C@@H](O)[C@@H]1O [KANAMYCIN]	16 µg/mL (≈ 33 µM)	12 µg/mL (≈ 24.8 µM)	16 µg/mL	6 µg/mL (≈ 12.4 µM)	32 µg/mL (≈ 66 µM)	16 µg/mL (≈ 33 µM)	256 µg/mL (≈ 528 µM)	200	30	1000	24 µg/mL (≈ 49.5 µM)
CC(=O)O[C@H]1C[C@@]2(C)[C@@H](C[C@@H](O)[C@H]3[C@@]4(C)CC[C@@H](O)[C@@H](C)[C@@H]4CC[C@@]32C)/C1=C(\CCC=C(C)C)C(=O)O [FUSIDIC ACID]	8 µg/mL (≈ 15.5 µM)	12 µg/mL (≈ 23.2 µM)	8 µg/mL	4 µg/mL (≈ 7.74 µM)	6 µg/mL (≈ 11.6 µM)	3 µg/mL (≈ 5.81 µM)	8 µg/mL (≈ 15.5 µM)				2 µg/mL (≈ 3.87 µM)
